Assay [1] concerns the target T1, Sterol O-acyltransferase 1 (Rattus norvegicus) (UniProt O70536).
T1 sequence (whole entry): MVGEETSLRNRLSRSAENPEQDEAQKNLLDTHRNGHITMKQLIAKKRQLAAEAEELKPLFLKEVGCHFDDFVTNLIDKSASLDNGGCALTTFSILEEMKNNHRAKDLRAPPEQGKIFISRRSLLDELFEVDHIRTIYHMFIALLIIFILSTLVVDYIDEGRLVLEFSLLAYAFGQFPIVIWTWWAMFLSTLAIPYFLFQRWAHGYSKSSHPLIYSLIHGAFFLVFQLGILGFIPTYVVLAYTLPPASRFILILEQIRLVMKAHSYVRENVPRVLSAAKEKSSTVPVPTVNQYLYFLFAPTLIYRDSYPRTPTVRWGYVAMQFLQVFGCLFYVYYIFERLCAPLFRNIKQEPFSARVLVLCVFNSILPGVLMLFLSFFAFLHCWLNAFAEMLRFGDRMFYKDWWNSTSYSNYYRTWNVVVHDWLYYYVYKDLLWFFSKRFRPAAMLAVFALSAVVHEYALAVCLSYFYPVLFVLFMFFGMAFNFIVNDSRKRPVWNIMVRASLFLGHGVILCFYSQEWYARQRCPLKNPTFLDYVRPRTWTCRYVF
The experiment in a line: Tested in vitro for Acyl coenzyme A:cholesterol acyltransferase (ACAT) activity in rat liver microsome at a concentration of 1 micro g/mL. In general terms: Liver microsomes are vesicles of endoplasmic reticulum, rich in cytochrome P450 enzymes.

For assay [2], the system named is Rattus norvegicus. The experiment in a line: Tested in vivo for anti-hypercholesterolaemic activity in male Sprague-Dawley rat. In kind it is functional. In short, it runs like this: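 Compound was given at 0.03% w/w in the diet (about 30 mg/kg/day). Basal-diet rats (n = 4) gave a baseline that was subtracted. Plasma cholesterol was measured enzymatically, and the result was expressed as percent change versus undosed controls.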

The target of assay [3] is T2, Sterol O-acyltransferase 1 (Rattus norvegicus, UniProt O70536).
T2 sequence (O70536 whole entry): T1 sequence (whole entry)
The experiment in a line: Inhibition of acyl coenzyme A:cholesterol acyltransferase (ACAT) activity in rat liver microsome. It is filed as microsomes. An outline of the steps: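 The assay used rat hepatic microsomes from cholesterol-fed animals (60 μg protein) and 90 μM radiolabeled oleoyl-CoA. Cholesterol ester product was resolved by TLC and counted by scintillation. IC50 was the concentration inhibiting 50% of enzyme activity.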

The target of assay [4] is T1, Sterol O-acyltransferase 1 (Rattus norvegicus). The experiment in a line: Tested in vitro for acyl coenzyme A:cholesterol acyltransferase (ACAT) activity in rat liver microsome at a concentration of 1 micro g/mL. In kind it is microsomes. An outline of the steps:
(§1)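 Enzyme source was hepatic microsomes from cholesterol-fed rats, 60 μg microsomal protein per reaction, with 90 μM radiolabeled oleoyl-CoA. Cholesterol ester formed was separated by TLC and quantified by scintillation counting. Compounds were tested at a single fixed concentration of 1 or 10 μg/mL, and results were given as percent inhibition of enzyme activity.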

Assay [5] shares this target. The experiment in a line: In vitro acyl coenzyme A:cholesterol acyltransferase (ACAT) activity in rat liver microsome at a concentration of 10 micro g/mL. In kind it is microsomes. In short, it runs like this: as §1

On to `CO[C@]1(C)C[C@H](O)C[C@@H](CSc2nc(-c3ccccc3)c(-c3ccccc3)[nH]2)O1`, for which the inhibition in assay [1] came out at 85%.
Take `c1ccc(-c2nc(SCC3CCCCO3)[nH]c2-c2ccccc2)cc1` (centres undefined): the Change in assay [2] was -38%. The compound further yielded a 50% inhibitory concentration (IC50) in assay [3] of 210 nM. This compound also came in with an inhibition in assay [4] of 92%.
For the compound `CCOC(CSc1nc(-c2ccccc2)c(-c2ccccc2)[nH]1)OCC`, the Change in assay [2] was -37%. Besides, in assay [5], the inhibition is 99%. The compound also displayed an IC50 in assay [3] of 250 nM.
For the compound `CC1(C)CC(=O)OC(CSc2nc(-c3ccccc3)c(-c3ccccc3)[nH]2)C1` (centres undefined), the Change in assay [2] is listed as -17%. Further, half-maximal inhibition in assay [3] (IC50) required 100 nM. In assay [4], the inhibition worked out at 94%.
The like results for `CCOC(CCSc1nc(-c2ccccc2)c(-c2ccccc2)[nH]1)OCC` were, in that order, 4%, 69 nM and 95%.
The like results for `c1ccc(-c2nc(SCCCC3OCCCO3)[nH]c2-c2ccccc2)cc1` were, in that order, -57%, 47 nM and 96%.
With `Cc1cccc(-c2nc(SC[C@H]3C[C@@](C)(O)CC(=O)O3)[nH]c2-c2cccc(C)c2)c1.Cc1cccc(-c2nc(SC[C@H]3C[C@](C)(O)CC(=O)O3)[nH]c2-c2cccc(C)c2)c1`, in assay [2], the Change is -64%. The half-maximal inhibitory concentration (IC50) in assay [3] was 64 nM. For the same compound, in assay [4], the inhibition turned out to be 94%.
As for `O=C1CCCC(CSc2nc(-c3ccccc3)c(-c3ccccc3)[nH]2)O1` (centres undefined), in assay [2], the Change was 16%. The compound also displayed an inhibition in assay [5] of 95%. In assay [3], this compound displayed a 50% inhibitory concentration (IC50) of 740 nM.
The matching figures for `CC1=CC(=O)OC(CSc2nc(-c3ccccc3)c(-c3ccccc3)[nH]2)C1` (centres undefined): 27%, 98% and 200 nM.
Regarding `c1ccc(-c2nc(SCC3OCCO3)[nH]c2-c2ccccc2)cc1`, the Change in assay [2] is on record as -29%. The same compound returned a half-maximal inhibitory concentration (IC50) in assay [3] of 530 nM. This compound also came in with an inhibition in assay [4] of 98%.
Turning to `c1ccc(-c2nc(SCC3CCCCC3)[nH]c2-c2ccccc2)cc1`, the Change in assay [2] is listed as -92%. The same compound returned an IC50 in assay [3] of 100 nM. The same compound showed an inhibition in assay [4] of 95%.
Regarding `CC(O)(CC(=O)[O-])CC(O)CSc1nc(-c2ccccc2)c(-c2ccccc2)[nH]1.[Na+]` (centres undefined), the Change in assay [2] is on record as -33%. In addition, the inhibition in assay [5] was determined as 66%.
In the case of `C[C@]1(O)CC(=O)OC(CSc2nc(-c3ccccc3)c(-c3ccccc3)[nH]2)C1` (some centres undefined), the Change in assay [2] is on record as -35%. The compound further registered an inhibition in assay [5] of 98%. The IC50 in assay [3] was found to be 140 nM.
Consider `C[C@@]1(O)CC(=O)OC(CSc2nc(-c3ccccc3)c(-c3ccccc3)[nH]2)C1` (some centres undefined), for which the Change in assay [2] is reported as -105%. For the same compound, in assay [5], the inhibition amounted to 98%. In addition, inhibition in assay [3] was half-maximal at 170 nM (IC50).
`O=C1CCCC(CSc2nc(-c3ccccc3)c(-c3ccccc3)[nH]2)N1` (centres undefined) returned a 50% inhibitory concentration (IC50) in assay [3] of 610 nM. In assay [4], this compound yielded an inhibition of 86%.
`CO[C@@H]1C[C@@](C)(O)C[C@H](CSc2nc(-c3ccccc3)c(-c3ccccc3)[nH]2)O1`: the IC50 in assay [3] worked out at 82 nM. Moreover, the inhibition in assay [4] amounted to 93%.
As for `c1ccc(-c2nc(SCC3OCCCO3)[nH]c2-c2ccccc2)cc1`, the Change in assay [2] is reported as -10%. Besides, the inhibition in assay [5] was 97%. In assay [3], the half-inhibitory concentration (IC50) was 180 nM.
Compound `CO[C@H]1C[C@@](C)(O)C[C@H](CSc2nc(-c3ccccc3)c(-c3ccccc3)[nH]2)O1` registered an IC50 in assay [3] of 280 nM. In addition, the inhibition in assay [4] was 89%.
With `CC(O)(CC(=O)OC(C)(C)C)CC(O)CSc1nc(-c2ccc(Cl)cc2)c(-c2ccc(Cl)cc2)[nH]1` (centres undefined), the Change in assay [2] is reported as -53%. The inhibition in assay [5] was found to be 97%. This compound had an IC50 in assay [3] of 250 nM.
Turning to `C[C@@]1(O)CC(=O)OC(CSc2nc(-c3ccc(Cl)cc3)c(-c3ccc(Cl)cc3)[nH]2)C1` (some centres undefined), in assay [2], the Change is -11%. The inhibition in assay [5] came to 98%. For the same compound, the IC50 in assay [3] turned out to be 180 nM.

Usually inhibition stands for the share of the control response that was lost under treatment. What is called IC50 is the concentration that gives 50% inhibition. Lower therefore signals greater potency.

For the origin of these results see ChEMBL document CHEMBL1125365, “Acyl-CoA:cholesterol O-acyl transferase (ACAT) inhibitors. 1. 2-(Alkylthio)-4,5-diphenyl-1H-imidazoles as potent inhibitors of ACAT” (J Med Chem, 1992).
